For seven compounds, IC50, inhibition and Activity results are on record in ChEMBL document CHEMBL1155578, “In vitro antiinflammatory effects of neolignan woorenosides from the rhizomes of Coptis japonica” (J Nat Prod, 2000).

The subject of assay [1] is RAW264.7. Kind of assay: Antiinflammatory activity against mouse RAW264.7 cells assessed as inhibition of LPS-induced TNFalpha production after 4 hrs by ELISA. Type of assay: functional, cell-based. The following applies: RAW264.7, 4 h. The method in brief:
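Compounds were dissolved in vehicle (propylene glycol/ethanol/DMSO), kept at ≤0.1% final, and added with LPS (1 µg/mL) for 4 h. Supernatant TNF-α was measured by mouse TNF-α ELISA. Results are mean ± SEM of four observations in triplicate.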

Assay [2] can be described thus: Inhibition of IL2-dependent mouse CTLL2 cell proliferation after 48 hrs by MTT assay. Type of assay: functional, cell-based. The following applies: CTLL-2, 48 h. Put shortly:
(§1)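 CTLL-2 cells were washed free of IL-2 and FBS, then resuspended at 5×10^5 cells/mL in growth medium without IL-2. They were incubated with compounds plus IL-2 (50 U/mL) for 48 h at 37 °C and 5% CO2. Proliferation was read by MTT assay. Results are mean ± SEM of four observations.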
For orientation: Tetrazolium assays rely on reduction of a dye to a coloured formazan, in cell work by metabolically active cells.

Assay [3] concerns RAW264.7. Kind of assay: Antiinflammatory activity against mouse RAW264.7 assessed as inhibition of IFN-gamma-induced NO production after 24 hrs. It is filed as functional, cell-based. The following applies: RAW264.7, 24 h. The method in brief: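 RAW264.7 mouse macrophages kept in RPMI 1640 with 10% FBS and antibiotics, 37 °C, 5% CO2. Cells pre-cultured 18 h at 1×10^6 cells/mL, then given graded compound concentrations plus IFN-γ (50 U/mL) for 24 h. Supernatant nitrite read by Griess reagent (10 min, room temperature) at OD550, quantified against a sodium nitrite standard curve. Mean ± SEM, four separate observations in triplicate.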

Assay [4] has as its system RAW264.7. Nature of the assay: Antiinflammatory activity against mouse RAW264.7 assessed as inhibition of LPS-induced NO production after 24 hrs. It is filed as functional, cell-based. The following applies: RAW264.7, 24 h. Put shortly: (§2)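 RAW264.7 cells were plated at 1×10^6 cells/mL and held 18 h. Compounds were then added with LPS (1 µg/mL) for lines 1 and 3, or IFN-γ (50 U/mL) for line 2, and incubated 24 h. Supernatant nitrite was measured with Griess reagent (10 min, room temperature) at OD550 against a sodium nitrite standard curve. Detection limit was 0.5 µM. Results are mean ± SEM of four observations run in triplicate.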

In a further assay the test system is Splenocyte. Kind of assay: Inhibition of Concanavalin A-stimulated cell proliferation in mouse splenocytes after 48 hrs by MTT assay. It is filed as functional, cell-based. The method in brief:
(§3)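 Splenocytes came from BALB/c male mice (eight weeks old); red cells were lysed with NH4Cl-Tris. Cells were cultured at 5×10^6 cells/mL with Con A (1 µg/mL) and compounds for 48 h. Results are mean ± SEM of four observations.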

Assay [5] in a line: Antiinflammatory activity against mouse splenocytes assessed as inhibition of ConA-stimulated proliferation at 80 uM after 48 hrs by MTT assay. The following applies: Splenocyte. It is filed as functional. The method in brief:
as §3

The test system of assay [6] is RAW264.7. Kind of assay: Antiinflammatory activity against mouse RAW264.7 cells assessed as inhibition of LPS-induced NO production at 80 uM after 24 hrs. The following applies: RAW264.7, 24 h. Type of assay: functional. Put shortly: as §2
Assay [7] can be described thus: Inhibition of IL2-dependent mouse CTLL2 cell proliferation at 80 uM after 48 hrs by MTT assay. The following applies: CTLL-2, 48 h. It is filed as functional. The method in brief: as §1
Assay [8] deals with RAW264.7. Nature of the assay: Antiinflammatory activity against mouse RAW264.7 cells assessed as inhibition of IFN-gamma-induced NO production at 20 uM after 24 hrs. Type of assay: functional. The arrangement: scale not given: the % may be the effect or the level left. Put shortly:
as §2

For assay [9], the system named is RAW264.7. Nature of the assay: Antiinflammatory activity against mouse RAW264.7 cells assessed as inhibition of LPS-induced TNFalpha production at 80 uM after 4 hrs by ELISA. It is filed as functional. The following applies: RAW264.7, 4 h. The method in brief:
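RAW264.7 cells (2×10^6 cells/mL) were pre-incubated 18 h in RPMI 1640 with 10% FBS. Compounds were dissolved in vehicle (propylene glycol/ethanol/DMSO), kept at ≤0.1% final, and added with LPS (1 µg/mL) for 4 h. Supernatant TNF-α was measured by mouse TNF-α ELISA. Results are mean ± SEM of four observations in triplicate.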
In general terms: An ELISA detects its analyte on a solid surface through an enzyme-linked reagent.

In a further assay the test system is SUP-T1. Kind of assay: Cytotoxicity against human Sup-T1 cells at 80 uM after 48 hrs by MTT assay. The following applies: SUP-T1, 48 h.

Broadly, the IC50 is the midpoint of a concentration-inhibition curve. With `CCCC(=O)Nc1ncnc2c1ncn2[C@@H]1O[C@@H]2COP(=O)(O)O[C@H]2[C@H]1OC(=O)CCC` [BUCLADESINE], the 50% inhibitory concentration (IC50) in the assay with RAW264.7 [1] came to 28.9 µM; in assay [2], 576 µM.

Turning to `COC(=O)[C@@H](N)CCCNC(=N)N[N+](=O)[O-]` [L-NAME], the IC50 worked out at 116 µM in the assay with RAW264.7 [3] and 193 µM with RAW264.7 [4].

Consider `N[C@H]1CONC1=O` [LEVCYCLOSERINE], for which it took 3.5 µM to reach half-maximal inhibition in the assay with Splenocyte (IC50).

Turning to `CC(=O)CCCCn1c(=O)c2c(ncn2C)n(C)c1=O` [PENTOXIFYLLINE], the concentration for half-maximal inhibition (IC50) in the assay with RAW264.7 [1] worked out at 247 µM.

In the case of `C[C@]12C=CC(=O)C=C1CC[C@@H]1[C@@H]2[C@@H](O)C[C@@]2(C)[C@H]1CC[C@]2(O)C(=O)CO` [PREDNISOLONE], the half-inhibitory concentration (IC50) in the assay on RAW264.7 [1] was found to be 25.4 µM.

Take `C/C(O)=C(\C#N)C(=O)Nc1ccc(C(F)(F)F)cc1` [TERIFLUNOMIDE]: the results for the IC50 (in assay [2]; in the assay on Splenocyte) were 11.2 µM and 6.7 µM, respectively.

Broadly, the inhibition is the change of the read-out against control, counted positive when it falls. For `COc1cc([C@@H]2Oc3c(OC)cc(/C=C/CO[C@@H]4O[C@H](CO)[C@@H](O)[C@H](O)[C@H]4O)cc3[C@H]2CO)cc(OC)c1OC` [WOORENOSIDE I], the inhibition at 80 µM in assay [5] is 24.8%; in the assay on RAW264.7 [6], 34.7%; in [7], -5.4%; in the assay on RAW264.7 [9], 15.4%; with SUP-T1 it was 32.1%. Moreover, the Activity in the assay with RAW264.7 [8] was found to be 8.5%.
